Source: ChEMBL document CHEMBL4130487, “A pentanoic acid derivative targeting matrix metalloproteinase-2 (MMP-2) induces apoptosis in a chronic myeloid leukemia cell line” (Eur J Med Chem, 2017)

Key:
A549 = experiment: Cytotoxicity against human A549 cells assessed as reduction in cell viability after 48 hrs by MTT assay; assay type: functional, cell-based; conditions: A549, 48 h
Method in brief: (§1)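 A549, MDA-MB-231, K562, U937 and PBMC (PBMC from healthy donors) seeded at 1×10^3 cells/well and left 24 h, then exposed to compounds for 48 h at 37 °C, 5% CO2. Adherent lines were grown in DMEM, the others in RPMI-1640 with 10% heat-inactivated FBS. MTT read-out; viability expressed as % of untreated control. IC50 taken as the concentration giving 50% viability loss.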

K562 = experiment: Cytotoxicity against human K562 cells assessed as reduction in cell viability after 48 hrs by MTT assay; assay type: functional, cell-based; conditions: K562, 48 h; method in brief: as §1
MDA-MB-231 = experiment: Cytotoxicity against human MDA-MB-231 cells assessed as reduction in cell viability after 48 hrs by MTT assay; assay type: functional, cell-based; conditions: MDA-MB-231, 48 h; method in brief: as §1
[1] = biological target: Macrophage metalloelastase (Homo sapiens, UniProt P39900); experiment: Inhibition of recombinant human MMP12 (Phe99 to Leu271 residues) expressed in Escherichia coli using Ac-Pro-Leu-Gly-S-Leu-Leu-Gly-OEt as substrate after 1 hr measured at 1 min time interval for 30 mins by microplate photometric method
Chain of Macrophage metalloelastase (P39900 whole entry): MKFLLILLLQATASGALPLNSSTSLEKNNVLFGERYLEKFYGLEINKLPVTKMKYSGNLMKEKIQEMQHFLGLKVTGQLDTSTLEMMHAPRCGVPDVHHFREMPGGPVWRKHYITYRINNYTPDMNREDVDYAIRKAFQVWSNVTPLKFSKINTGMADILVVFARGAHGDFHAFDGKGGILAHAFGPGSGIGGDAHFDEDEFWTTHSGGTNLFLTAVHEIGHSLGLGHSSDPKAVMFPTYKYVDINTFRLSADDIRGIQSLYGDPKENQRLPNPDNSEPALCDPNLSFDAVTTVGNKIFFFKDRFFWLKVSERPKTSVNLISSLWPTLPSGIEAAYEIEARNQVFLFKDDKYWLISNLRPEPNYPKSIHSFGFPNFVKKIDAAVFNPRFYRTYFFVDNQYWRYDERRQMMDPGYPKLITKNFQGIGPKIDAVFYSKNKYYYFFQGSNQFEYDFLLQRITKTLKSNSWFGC
Method in brief: (§2)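 Commercial MMP kits; compound preincubated with enzyme before chromogenic substrate was added. Reactions at 37 °C for 1 h, with at least six inhibitor concentrations in triplicate. Absorbance at 410 nm read every 1 min for 30 min. NNGH used as reference inhibitor. IC50 taken from semi-logarithmic dose-response plots.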

[2] = biological target: Matrix metalloproteinase-9 (Homo sapiens, UniProt P14780); experiment: Inhibition of recombinant human MMP9 (Phe107 to Pro449 residues) expressed in Escherichia coli using Ac-Pro-Leu-Gly-S-Leu-Leu-Gly-OEt as substrate after 1 hr measured at 1 min time interval for 30 mins by microplate photometric method; method in brief: as §2
Chain of Matrix metalloproteinase-9 (P14780 whole entry): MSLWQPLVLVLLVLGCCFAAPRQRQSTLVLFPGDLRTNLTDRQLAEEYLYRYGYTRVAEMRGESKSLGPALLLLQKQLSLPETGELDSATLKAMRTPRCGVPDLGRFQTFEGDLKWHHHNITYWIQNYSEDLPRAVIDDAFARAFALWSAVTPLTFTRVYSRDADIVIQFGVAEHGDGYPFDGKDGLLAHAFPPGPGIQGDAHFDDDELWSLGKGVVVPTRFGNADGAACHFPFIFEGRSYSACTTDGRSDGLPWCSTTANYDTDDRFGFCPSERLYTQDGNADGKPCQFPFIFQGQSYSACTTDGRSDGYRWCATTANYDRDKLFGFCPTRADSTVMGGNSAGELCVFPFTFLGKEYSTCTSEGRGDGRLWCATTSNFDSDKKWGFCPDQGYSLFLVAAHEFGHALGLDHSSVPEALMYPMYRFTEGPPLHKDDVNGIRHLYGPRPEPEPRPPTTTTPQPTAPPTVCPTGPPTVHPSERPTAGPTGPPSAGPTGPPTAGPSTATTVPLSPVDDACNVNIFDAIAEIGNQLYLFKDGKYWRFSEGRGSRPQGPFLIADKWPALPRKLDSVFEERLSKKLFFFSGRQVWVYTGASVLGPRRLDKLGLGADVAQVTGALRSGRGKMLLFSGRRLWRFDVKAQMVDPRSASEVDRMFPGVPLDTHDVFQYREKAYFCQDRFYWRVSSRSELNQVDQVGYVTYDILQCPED

Neutrophil collagenase = Neutrophil collagenase (Homo sapiens, UniProt P22894); experiment: Inhibition of recombinant human MMP8 (Phe99 to Gln269 residues) expressed in Escherichia coli using Ac-Pro-Leu-Gly-S-Leu-Leu-Gly-OEt as substrate after 1 hr measured at 1 min time interval for 30 mins by microplate photometric method; method in brief: as §2
Chain of Neutrophil collagenase (P22894 whole entry): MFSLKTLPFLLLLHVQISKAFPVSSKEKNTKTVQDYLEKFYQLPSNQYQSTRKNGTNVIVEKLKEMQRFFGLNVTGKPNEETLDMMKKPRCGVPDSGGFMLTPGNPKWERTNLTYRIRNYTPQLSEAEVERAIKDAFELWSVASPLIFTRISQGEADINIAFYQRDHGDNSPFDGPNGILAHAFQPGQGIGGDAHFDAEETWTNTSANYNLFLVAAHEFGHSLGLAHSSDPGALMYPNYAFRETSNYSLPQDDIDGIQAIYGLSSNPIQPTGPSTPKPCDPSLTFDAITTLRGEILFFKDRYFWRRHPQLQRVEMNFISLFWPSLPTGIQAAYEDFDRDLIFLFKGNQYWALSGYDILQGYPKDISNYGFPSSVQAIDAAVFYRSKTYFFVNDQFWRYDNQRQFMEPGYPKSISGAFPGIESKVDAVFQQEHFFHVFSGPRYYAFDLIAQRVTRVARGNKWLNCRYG

[3] = biological target: MMP-2/MMP-9 (Homo sapiens) (UniProt P08253+P14780); experiment: Selectivity ratio of IC50 for recombinant human MMP9 (Phe107 to Pro449 residues) expressed in Escherichia coli to IC50 for recombinant human MMP2 (Tyr110 to Asp452 residues)
U-937 = experiment: Cytotoxicity against human U937 cells assessed as reduction in cell viability after 48 hrs by MTT assay; assay type: functional, cell-based; conditions: U-937, 48 h; method in brief: as §1
PBMC = experiment: Cytotoxicity against human PBMC assessed as reduction in cell viability after 48 hrs by MTT assay; assay type: cell-based; method in brief: as §1
Interstitial collagenase = biological target: T1, Interstitial collagenase (Homo sapiens, UniProt P03956); experiment: Inhibition of recombinant human MMP1 (Phe100 to Gln268 residues) using Ac-Pro-Leu-Gly-S-Leu-Leu-Gly-OEt as substrate after 1 hr measured at 1 min time interval for 30 mins by microplate photometric method; method in brief: as §2
T1 sequence (P03956 whole entry): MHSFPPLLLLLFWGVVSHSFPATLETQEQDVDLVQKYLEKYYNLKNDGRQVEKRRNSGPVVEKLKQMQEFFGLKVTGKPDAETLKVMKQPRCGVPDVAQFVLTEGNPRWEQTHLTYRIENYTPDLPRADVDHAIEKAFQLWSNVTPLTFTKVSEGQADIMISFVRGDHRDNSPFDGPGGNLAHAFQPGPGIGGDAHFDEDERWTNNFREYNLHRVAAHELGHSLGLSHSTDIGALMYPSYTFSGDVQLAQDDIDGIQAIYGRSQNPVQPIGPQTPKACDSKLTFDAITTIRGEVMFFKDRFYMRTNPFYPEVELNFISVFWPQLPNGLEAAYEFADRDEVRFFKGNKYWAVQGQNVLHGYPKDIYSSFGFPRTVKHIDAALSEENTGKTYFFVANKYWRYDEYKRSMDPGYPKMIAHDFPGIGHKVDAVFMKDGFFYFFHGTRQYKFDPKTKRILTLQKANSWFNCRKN

[4] = biological target: 72 kDa type IV collagenase (Homo sapiens, UniProt P08253); experiment: Inhibition of recombinant human MMP2 (Tyr110 to Asp452 residues) using Ac-Pro-Leu-Gly-S-Leu-Leu-Gly-OEt as substrate after 1 hr measured at 1 min time interval for 30 mins by microplate photometric method; method in brief: as §2
Chain of 72 kDa type IV collagenase (P08253 whole entry): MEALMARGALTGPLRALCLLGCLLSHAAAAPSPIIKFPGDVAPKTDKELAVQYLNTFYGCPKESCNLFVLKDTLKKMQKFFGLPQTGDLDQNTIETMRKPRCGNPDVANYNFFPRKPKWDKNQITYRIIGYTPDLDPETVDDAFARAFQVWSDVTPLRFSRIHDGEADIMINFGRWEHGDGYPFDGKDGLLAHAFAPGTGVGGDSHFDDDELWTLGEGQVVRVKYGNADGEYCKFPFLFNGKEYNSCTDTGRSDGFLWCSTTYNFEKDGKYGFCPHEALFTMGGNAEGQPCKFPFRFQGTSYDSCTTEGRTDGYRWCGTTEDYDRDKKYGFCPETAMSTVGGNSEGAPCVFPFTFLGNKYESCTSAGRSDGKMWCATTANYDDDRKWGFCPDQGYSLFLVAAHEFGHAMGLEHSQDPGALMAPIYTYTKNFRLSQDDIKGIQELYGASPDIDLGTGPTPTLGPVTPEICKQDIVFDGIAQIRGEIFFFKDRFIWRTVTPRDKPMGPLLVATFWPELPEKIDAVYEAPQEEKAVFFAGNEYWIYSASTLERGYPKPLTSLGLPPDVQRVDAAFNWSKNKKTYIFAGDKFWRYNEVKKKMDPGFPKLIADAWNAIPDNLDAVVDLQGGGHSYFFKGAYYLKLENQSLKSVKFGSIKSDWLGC

[5] = biological target: Matrix metalloproteinase-14 (Homo sapiens, UniProt P50281); experiment: Inhibition of recombinant human MMP14 (Tyr112 to Arg298 residues) expressed in Escherichia coli using Ac-Pro-Leu-Gly-S-Leu-Leu-Gly-OEt as substrate after 1 hr measured at 1 min time interval for 30 mins by microplate photometric method; method in brief: as §2

| IC50 [1] | IC50 [2] | IC50 (Neutrophil collagenase) | Ratio IC50 [3] | IC50 (Interstitial collagenase) | IC50 [4] | IC50 [5] | Compound | IC50 (A549) | IC50 (K562) | IC50 (MDA-MB-231) | IC50 (U-937) | IC50 (PBMC) |
| --- | --- | --- | --- | --- | --- | --- | --- | --- | --- | --- | --- | --- |
| 198 µM | 6.36 µM | 346 µM | – | > 500 µM | 4.07 µM | 111 µM | CCCCNC(=O)CC[C@H](NS(=O)(=O)c1ccc([N+](=O)[O-])cc1)C(=O)O | 276 µM | 19.7 µM | > 500 µM | 94 µM | > 1000 µM |
| 109 µM | 4.8 µM | 298 µM | – | > 500 µM | 5.34 µM | 87.1 µM | CCNC(=O)CC[C@H](NS(=O)(=O)c1ccc([N+](=O)[O-])cc1)C(=O)O | 221 µM | > 500 µM | > 500 µM | 89.4 µM | > 1000 µM |
| > 500 µM | 7.5 µM | 401 µM | 2.63 | > 500 µM | 2.85 µM | > 500 µM | CNC(=O)CC[C@H](NS(=O)(=O)c1ccc([N+](=O)[O-])cc1)C(=O)O | > 500 µM | > 500 µM | > 500 µM | > 500 µM | > 1000 µM |

Further lines, the compound ahead of its results:

| Compound | IC50 [1] | IC50 [2] | IC50 (Neutrophil collagenase) | Ratio IC50 [3] | IC50 (Interstitial collagenase) | IC50 [4] | IC50 [5] | IC50 (A549) | IC50 (K562) | IC50 (MDA-MB-231) | IC50 (U-937) | IC50 (PBMC) |
| --- | --- | --- | --- | --- | --- | --- | --- | --- | --- | --- | --- | --- |
| NC(=O)CC[C@H](NS(=O)(=O)c1ccc([N+](=O)[O-])cc1)C(=O)O | 100 µM | 7 µM | 199 µM | 4.24 | > 500 µM | 1.65 µM | 76.3 µM | > 500 µM | > 500 µM | > 500 µM | > 500 µM | > 1000 µM |
| CC(C)NC(=O)CC[C@H](NS(=O)(=O)c1ccc([N+](=O)[O-])cc1)C(=O)O | 493 µM | 5.97 µM | > 500 µM | 2.82 | > 500 µM | 2.12 µM | 301 µM | > 500 µM | 19.8 µM | > 500 µM | 95.1 µM | > 1000 µM |
| CC(C)CNC(=O)CC[C@H](NS(=O)(=O)c1ccc([N+](=O)[O-])cc1)C(=O)O | > 500 µM | 5.14 µM | 483 µM | – | > 500 µM | 8.52 µM | 309 µM | > 500 µM | 42.5 µM | > 500 µM | 93.8 µM | > 1000 µM |
| O=C(CC[C@H](NS(=O)(=O)c1ccc([N+](=O)[O-])cc1)C(=O)O)NCc1ccccc1 | 95.2 µM | 6.37 µM | 173 µM | > 25 | > 500 µM | 0.21 µM | 109 µM | 343 µM | 23.4 µM | 175 µM | 102 µM | > 1000 µM |
